Data taken from ChEMBL document CHEMBL2331117 (J Med Chem, 2013).
Active and inactive are the calls of the source. The calls are words filed in the database; no cut-off is given here.

Experiments:
[1] = biological target: Phosphatidylinositol 4,5-bisphosphate 3-kinase catalytic subunit gamma isoform (Homo sapiens, UniProt P48736); test: Inhibition of PI3Kgamma (unknown origin)
[2] = AUC (0 to infinity) in CD rat at 3 mg/kg, iv; assay type: ADME, organism-based; set-up: time infinity, dose 3 mg/kg, route intravenous; settings: plasma
Method in brief: (§1)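 Single-dose PK: female athymic nude mice (10 mg/kg), female CD rats and male beagle dogs (3 mg/kg), male cynomolgus monkeys (3 mg/kg), given iv and by oral gavage. Solution in EPW (5% ethanol/45% PEG400/water), with 1:2 HCl (m/m) for mouse, rat and dog and 1:1.5 HCl (m/m) for monkey. Plasma levels followed over 24 h.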

[3] = Drug uptake in tumor of athymic mouse xenografted with human PC3 cells at 100 mg/kg, po after 24 hrs; assay type: ADME, organism-based, Neoplasm, PC-3; set-up: dose 100 mg/kg, route oral; settings: read-out: Drug uptake
Method in brief: (§2)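 PC-3 cells (3 × 10⁶, passages 10–14, in ice-cold HBSS) were implanted sc in 5–8 week old male nude mice. Tumors of 200–500 mg received a single oral 100 mg/kg dose. Plasma and tumor were collected at 1, 4, 8, 16, 24 and 32 h and homogenized in buffer. Lysates were pooled per group (n = 5), and phospho-proteins were measured by Western blot normalized to α-tubulin.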

Mus musculus [4] = test: In vivo inhibition of mTORC1-mediated phosphorylation of pS6 at (serine 240/244) in human MCF7 cells xenografted into athymic nude mouse at 100 mg/kg, po after 16 hrs by Western blotting analysis relative to control; assay type: functional; settings: MCF7, 16 h
Method in brief: (§3)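 MCF-7 cells (DMEM, 10% FBS) were implanted subcutaneously at 5 × 10^6 cells in 50% cold HBSS/50% growth-factor-reduced matrigel into the hindflank of 5−8 week old female nude mice. At tumor size 40−150 mg, mice received a single oral dose of 100 mg/kg. Tumor lysates were pooled per group. Phospho-AKT (S473, T308), p70S6K (T389), S6 (S240/244) and 4E-BP1 (T37/46) were measured by Western blot normalized to α-tubulin.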

Cytochrome P450 3A4 = Cytochrome P450 3A4 (Homo sapiens, UniProt P08684); test: Induction of CYP3A4 (unknown origin); assay type: ADME
Mus musculus [5] = test: In vivo inhibition of mTORC1-mediated phosphorylation of 4EBP1 at ([…]) in human MCF7 cells xenografted into athymic nude mouse at 100 mg/kg, po after 24 hrs by Western blotting analysis relative to control; assay type: functional; settings: MCF7, 24 h
[6] = biological target: Phosphatidylinositol 4,5-bisphosphate 3-kinase catalytic subunit alpha isoform (Homo sapiens, UniProt P42336); test: Inhibition of PI3Kalpha (unknown origin)
Method in brief: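 PI3Kα activity was read as the percentage of ATP consumed, by luciferase–luciferin chemiluminescence (Kinase-Glo). The reaction ran about 2 h at ambient temperature, with ATP consumption kept to 40–60%. Values are the mean of n ≥ 2.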

[7] = Plasma protein binding in monkey at 5 uM; assay type: ADME, cell-free, Macaca mulatta; settings: rhesus monkey, read-out: PPB (converted)
Mus musculus [8] = test: In vivo inhibition of mTORC2-mediated phosphorylation of AKT at serine 473 in human PC3 cells xenografted into athymic nude mouse at 100 mg/kg, po after 4 hrs by Western blotting analysis relative to control; assay type: functional; settings: PC-3, 4 h
Method in brief: (§4)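 PC-3 cells grown in DMEM with 20% FBS were implanted subcutaneously at 3 × 10^6 cells in ice-cold HBSS into the hindflank of 5−8 week old male nude mice. At tumor size 200−500 mg, mice received a single oral dose of 100 mg/kg. Plasma and tumors were collected at 1, 4, 8, 16, 24 and 32 h. Tumor lysates from each group (n = 5) were pooled. Phospho-proteins were quantified by Western blot and normalized to α-tubulin.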

[9] = Clearance in CD rat at 3 mg/kg, iv; assay type: ADME, organism-based; set-up: dose 3 mg/kg, route intravenous; settings: in vivo; method in brief: as §1
[10] = Volume of distribution at steady state in CD rat at 3 mg/kg, iv; assay type: ADME, organism-based; set-up: dose 3 mg/kg, route intravenous; settings: in vivo, read-out: Vdss
[11] = Metabolic stability in mouse liver microsomes after 30 mins; assay type: ADME, Microsome; settings: read-out: Stability
[12] = Drug uptake in tumor of athymic mouse xenografted with human PC3 cells at 100 mg/kg, po after 4 hrs; assay type: ADME, organism-based, Neoplasm, PC-3; set-up: dose 100 mg/kg, route oral; settings: read-out: Drug uptake; method in brief: as §2
[13] = Clearance in athymic nude mouse at 10 mg/kg, iv; assay type: ADME, organism-based; set-up: dose 10 mg/kg, route intravenous; settings: in vivo; method in brief: as §1
Mus musculus [14] = test: In vivo inhibition of mTORC1-mediated phosphorylation of 4EBP1 at ([…]) in human PC3 cells xenografted into athymic nude mouse at 100 mg/kg, po after 4 hrs by Western blotting analysis relative to control; assay type: functional; settings: PC-3, 4 h; method in brief: as §4
Mus musculus [15] = test: In vivo inhibition of mTORC2-mediated phosphorylation of AKT at […] in human MCF7 cells xenografted into athymic nude mouse at 100 mg/kg, po after 32 hrs by Western blotting analysis relative to control; assay type: functional; settings: MCF7, 32 h; method in brief: as §3
[16] = Oral bioavailability in athymic nude mouse at 10 mg/kg; assay type: ADME, organism-based; settings: in vivo
Method in brief: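 For single-dose PK, compound was given intravenously and by oral gavage as a solution in EPW (5% ethanol/45% PEG400/water + 1:2 HCl m/m). Doses were 10 mg/kg in female athymic nude mice and 3 mg/kg in female CD rats and male beagle dogs.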

[17] = biological target: Serine/threonine-protein kinase mTOR (Homo sapiens) (UniProt P42345); test: Competitive inhibition of mTOR (unknown origin) in presence of ATP
Mus musculus [18] = test: In vivo inhibition of mTORC2-mediated phosphorylation of AKT at serine 473 in human PC3 cells xenografted into athymic nude mouse at 100 mg/kg, po after 24 hrs by Western blotting analysis relative to control; assay type: functional; settings: PC-3, 24 h; method in brief: as §4
[19] = Plasma concentration in athymic mouse plasma xenografted with human MCF7 cells at 100 mg/kg, po after 16 hrs; assay type: ADME, organism-based; set-up: dose 100 mg/kg, route oral
Method in brief: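 MCF-7 cells (5 × 10^6, in 50% cold HBSS/50% growth-factor-reduced matrigel) were implanted subcutaneously in the hindflank of 5–8 week old female nude mice. At 40–150 mg tumour size, mice received a single oral dose of 100 mg/kg, and plasma was sampled at the listed times after dosing.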

[20] = biological target: Platelet-derived growth factor receptor beta (Homo sapiens, UniProt P09619); test: Inhibition of PDGFRbeta (unknown origin)
[21] = biological target: Tyrosine-protein kinase JAK2 (Homo sapiens, UniProt O60674); test: Inhibition of JAK2 (unknown origin)
Mus musculus [22] = test: In vivo inhibition of mTORC1-mediated phosphorylation of p70S6K at […] in human PC3 cells xenografted into athymic nude mouse at 100 mg/kg, po after 1 hr by Western blotting analysis relative to control; assay type: functional; settings: PC-3, 1 h; method in brief: as §4
[23] = Metabolic stability in monkey liver microsomes after 30 mins; assay type: ADME, Macaca mulatta, Microsome; settings: rhesus monkey, read-out: Stability
Mus musculus [24] = test: In vivo inhibition of mTORC1-mediated phosphorylation of pS6 at (serine 240/244) in human PC3 cells xenografted into athymic nude mouse at 100 mg/kg, po after 1 hr by Western blotting analysis relative to control; assay type: functional; settings: PC-3, 1 h; method in brief: as §4
[25] = biological target: Receptor-type tyrosine-protein kinase FLT3 (Homo sapiens, UniProt P36888); test: Inhibition of FLT3 (unknown origin)
[26] = Cmax in cynomolgus monkey at 3 mg/kg, iv; assay type: ADME, organism-based, Macaca fascicularis; set-up: dose 3 mg/kg, route intravenous; settings: in vivo; method in brief: as §1
[27] = Cmax in Beagle dog at 3 mg/kg, po; assay type: ADME, organism-based, Canis lupus familiaris; set-up: dose 3 mg/kg, route oral; settings: in vivo; method in brief: as §1

Sequence of Phosphatidylinositol 4,5-bisphosphate 3-kinase catalytic subunit alpha isoform (P42336 whole entry, canonical isoform): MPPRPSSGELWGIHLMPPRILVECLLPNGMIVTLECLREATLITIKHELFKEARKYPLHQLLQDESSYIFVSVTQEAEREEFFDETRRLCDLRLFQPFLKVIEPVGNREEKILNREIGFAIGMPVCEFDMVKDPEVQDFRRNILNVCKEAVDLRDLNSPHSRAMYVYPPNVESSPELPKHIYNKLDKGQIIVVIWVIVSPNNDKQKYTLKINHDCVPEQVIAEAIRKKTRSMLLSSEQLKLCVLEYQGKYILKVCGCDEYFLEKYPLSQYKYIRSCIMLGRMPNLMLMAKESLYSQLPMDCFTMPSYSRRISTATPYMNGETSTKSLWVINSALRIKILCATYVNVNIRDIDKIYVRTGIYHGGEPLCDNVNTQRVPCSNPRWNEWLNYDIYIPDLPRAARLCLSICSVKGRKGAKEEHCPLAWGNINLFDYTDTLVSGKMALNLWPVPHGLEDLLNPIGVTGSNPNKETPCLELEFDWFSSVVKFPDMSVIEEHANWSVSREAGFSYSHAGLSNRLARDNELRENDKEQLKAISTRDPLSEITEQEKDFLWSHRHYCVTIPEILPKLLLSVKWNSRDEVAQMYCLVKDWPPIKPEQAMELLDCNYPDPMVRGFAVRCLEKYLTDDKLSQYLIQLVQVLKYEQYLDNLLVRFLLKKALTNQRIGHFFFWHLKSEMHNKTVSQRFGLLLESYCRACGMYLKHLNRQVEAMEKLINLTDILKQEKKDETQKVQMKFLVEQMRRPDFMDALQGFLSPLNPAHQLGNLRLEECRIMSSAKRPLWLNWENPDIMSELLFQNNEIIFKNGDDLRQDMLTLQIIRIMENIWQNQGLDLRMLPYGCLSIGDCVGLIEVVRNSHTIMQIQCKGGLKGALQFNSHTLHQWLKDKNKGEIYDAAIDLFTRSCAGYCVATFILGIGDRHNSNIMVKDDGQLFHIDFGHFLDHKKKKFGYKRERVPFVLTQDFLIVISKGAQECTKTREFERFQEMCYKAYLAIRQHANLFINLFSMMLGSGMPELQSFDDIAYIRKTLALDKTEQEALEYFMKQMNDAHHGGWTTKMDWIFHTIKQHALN
Sequence of Phosphatidylinositol 4,5-bisphosphate 3-kinase catalytic subunit gamma isoform (P48736 whole entry, canonical isoform): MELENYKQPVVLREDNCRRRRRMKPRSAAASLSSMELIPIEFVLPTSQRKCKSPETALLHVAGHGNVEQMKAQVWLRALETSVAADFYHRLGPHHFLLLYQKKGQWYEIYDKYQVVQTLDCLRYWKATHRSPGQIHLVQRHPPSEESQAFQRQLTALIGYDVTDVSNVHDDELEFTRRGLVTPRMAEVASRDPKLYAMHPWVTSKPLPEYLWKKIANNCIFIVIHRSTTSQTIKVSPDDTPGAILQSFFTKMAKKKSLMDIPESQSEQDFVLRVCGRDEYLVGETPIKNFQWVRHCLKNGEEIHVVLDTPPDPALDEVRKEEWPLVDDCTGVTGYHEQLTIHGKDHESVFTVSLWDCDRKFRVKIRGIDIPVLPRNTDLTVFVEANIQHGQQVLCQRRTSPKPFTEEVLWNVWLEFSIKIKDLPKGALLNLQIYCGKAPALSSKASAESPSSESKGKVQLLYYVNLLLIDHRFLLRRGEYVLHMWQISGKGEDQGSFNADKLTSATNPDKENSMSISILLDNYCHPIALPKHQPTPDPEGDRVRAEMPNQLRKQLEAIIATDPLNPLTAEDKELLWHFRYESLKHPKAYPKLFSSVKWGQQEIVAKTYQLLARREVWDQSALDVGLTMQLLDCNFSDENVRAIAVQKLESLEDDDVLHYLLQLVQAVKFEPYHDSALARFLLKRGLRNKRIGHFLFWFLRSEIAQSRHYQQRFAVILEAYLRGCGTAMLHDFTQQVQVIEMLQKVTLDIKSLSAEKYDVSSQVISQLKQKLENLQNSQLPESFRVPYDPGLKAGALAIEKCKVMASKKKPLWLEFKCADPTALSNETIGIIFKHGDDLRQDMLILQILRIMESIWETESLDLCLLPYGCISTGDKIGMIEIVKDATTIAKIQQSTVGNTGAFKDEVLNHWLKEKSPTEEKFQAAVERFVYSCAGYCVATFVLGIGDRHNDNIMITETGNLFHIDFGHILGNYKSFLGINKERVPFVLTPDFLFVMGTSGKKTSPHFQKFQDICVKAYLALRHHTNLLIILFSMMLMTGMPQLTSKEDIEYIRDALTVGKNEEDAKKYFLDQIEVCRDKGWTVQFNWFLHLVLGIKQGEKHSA
Sequence of Tyrosine-protein kinase JAK2 (O60674 whole entry): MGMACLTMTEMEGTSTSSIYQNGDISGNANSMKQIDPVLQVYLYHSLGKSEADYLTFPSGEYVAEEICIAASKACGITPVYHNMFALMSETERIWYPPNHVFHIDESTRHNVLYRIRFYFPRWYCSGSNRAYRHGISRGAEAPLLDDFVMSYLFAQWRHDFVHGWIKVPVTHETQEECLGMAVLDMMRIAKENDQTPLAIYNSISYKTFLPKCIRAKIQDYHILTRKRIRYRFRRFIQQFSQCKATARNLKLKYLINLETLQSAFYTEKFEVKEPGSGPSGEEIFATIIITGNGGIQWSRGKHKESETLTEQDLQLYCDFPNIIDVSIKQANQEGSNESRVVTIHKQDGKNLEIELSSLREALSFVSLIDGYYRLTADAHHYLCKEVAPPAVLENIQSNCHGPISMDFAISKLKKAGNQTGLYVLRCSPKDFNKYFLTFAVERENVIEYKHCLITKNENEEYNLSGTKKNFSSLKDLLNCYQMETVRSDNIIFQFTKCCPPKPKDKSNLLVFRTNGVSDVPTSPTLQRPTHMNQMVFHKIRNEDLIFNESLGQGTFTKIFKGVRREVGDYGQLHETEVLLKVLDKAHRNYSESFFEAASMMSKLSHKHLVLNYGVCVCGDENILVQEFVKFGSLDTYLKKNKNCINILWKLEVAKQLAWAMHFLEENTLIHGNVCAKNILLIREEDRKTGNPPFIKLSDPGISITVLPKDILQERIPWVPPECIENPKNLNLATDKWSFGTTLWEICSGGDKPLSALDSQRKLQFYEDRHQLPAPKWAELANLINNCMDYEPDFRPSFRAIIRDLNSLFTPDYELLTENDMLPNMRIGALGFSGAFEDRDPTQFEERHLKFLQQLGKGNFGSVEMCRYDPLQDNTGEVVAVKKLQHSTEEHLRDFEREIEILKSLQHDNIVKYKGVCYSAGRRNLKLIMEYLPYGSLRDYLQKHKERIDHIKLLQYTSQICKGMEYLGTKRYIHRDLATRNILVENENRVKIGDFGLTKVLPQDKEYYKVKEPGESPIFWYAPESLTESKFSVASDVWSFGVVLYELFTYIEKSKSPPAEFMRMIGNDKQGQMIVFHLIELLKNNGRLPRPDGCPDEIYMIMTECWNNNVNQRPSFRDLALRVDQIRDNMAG
Sequence of Platelet-derived growth factor receptor beta (P09619 whole entry): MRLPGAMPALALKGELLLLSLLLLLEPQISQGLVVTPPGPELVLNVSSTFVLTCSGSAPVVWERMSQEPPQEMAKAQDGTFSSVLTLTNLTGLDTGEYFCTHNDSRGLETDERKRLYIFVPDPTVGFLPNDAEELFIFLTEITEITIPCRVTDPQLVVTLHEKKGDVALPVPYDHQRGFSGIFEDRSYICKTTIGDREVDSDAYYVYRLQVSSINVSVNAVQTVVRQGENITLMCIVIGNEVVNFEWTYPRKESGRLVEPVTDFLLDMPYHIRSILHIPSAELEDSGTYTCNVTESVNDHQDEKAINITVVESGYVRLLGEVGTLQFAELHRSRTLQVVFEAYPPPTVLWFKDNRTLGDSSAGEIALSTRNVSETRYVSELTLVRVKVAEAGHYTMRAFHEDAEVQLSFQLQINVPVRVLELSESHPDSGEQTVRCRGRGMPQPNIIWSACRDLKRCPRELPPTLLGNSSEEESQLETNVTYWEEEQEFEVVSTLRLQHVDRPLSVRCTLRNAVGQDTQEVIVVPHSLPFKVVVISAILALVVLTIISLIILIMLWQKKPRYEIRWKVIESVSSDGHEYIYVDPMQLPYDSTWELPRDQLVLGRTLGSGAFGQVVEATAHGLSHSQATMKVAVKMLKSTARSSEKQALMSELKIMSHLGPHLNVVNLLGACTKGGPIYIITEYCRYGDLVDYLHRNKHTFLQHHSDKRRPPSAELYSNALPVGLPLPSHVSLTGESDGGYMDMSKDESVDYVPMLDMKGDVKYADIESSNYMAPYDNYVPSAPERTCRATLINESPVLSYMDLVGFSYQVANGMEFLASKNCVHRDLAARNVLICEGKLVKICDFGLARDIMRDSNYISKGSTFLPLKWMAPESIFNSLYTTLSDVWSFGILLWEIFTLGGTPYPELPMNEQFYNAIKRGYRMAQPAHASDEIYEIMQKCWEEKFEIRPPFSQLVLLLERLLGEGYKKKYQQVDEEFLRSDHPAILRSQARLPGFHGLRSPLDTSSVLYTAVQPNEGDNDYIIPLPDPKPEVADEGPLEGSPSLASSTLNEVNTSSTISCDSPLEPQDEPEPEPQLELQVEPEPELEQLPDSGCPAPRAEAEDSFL
Sequence of Cytochrome P450 3A4 (P08684 whole entry): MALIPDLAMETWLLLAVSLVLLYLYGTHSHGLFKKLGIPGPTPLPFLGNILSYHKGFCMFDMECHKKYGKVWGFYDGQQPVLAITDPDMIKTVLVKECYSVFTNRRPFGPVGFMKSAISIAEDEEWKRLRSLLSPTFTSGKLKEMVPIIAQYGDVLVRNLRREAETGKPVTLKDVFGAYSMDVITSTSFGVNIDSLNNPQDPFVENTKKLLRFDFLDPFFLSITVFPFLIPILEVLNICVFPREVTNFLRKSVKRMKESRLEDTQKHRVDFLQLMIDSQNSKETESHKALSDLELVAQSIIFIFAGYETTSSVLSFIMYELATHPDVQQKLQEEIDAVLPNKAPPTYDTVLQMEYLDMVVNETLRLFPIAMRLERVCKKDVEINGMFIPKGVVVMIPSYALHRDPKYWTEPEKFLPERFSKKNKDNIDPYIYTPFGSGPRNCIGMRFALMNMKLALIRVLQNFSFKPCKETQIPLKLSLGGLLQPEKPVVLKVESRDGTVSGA

IC50 [1]: > 5 µM
AUC(0-inf) [2]: 3.72 µM·h
concentration at 24 h [3]: 110 nM
Activity (Cytochrome P450 3A4): 50 µM
IC50 [6]: > 3 µM
fraction unbound at 5 µM [7]: 0.1
clearance [9]: 21.2 mL/min/kg
Vd [10]: 1.27 L/kg
remaining at 0.5 h [11]: 78%
concentration at 4 h [12]: 18600 nM
clearance [13]: 45.8 mL/min/kg
bioavailability [16]: 31.4%
inhibition [17]: Active
concentration at 16 h [19]: 2080 nM
IC50 [20]: > 3.5 µM
IC50 [21]: > 3.5 µM
remaining at 0.5 h [23]: 65%
IC50 [25]: > 3.5 µM
Cmax [26]: 950 nM
Cmax [27]: 1660 nM
SMILES: Cc1c(C(=O)N2CCOc3ccc(-c4ccc(N)nc4)cc3C2)ccc(S(C)(=O)=O)c1F
inhibition in vivo at 100 mg/kg (Mus musculus [4]): 36%
inhibition in vivo at 100 mg/kg (Mus musculus [5]): -17%
inhibition in vivo at 100 mg/kg (Mus musculus [8]): 81%
inhibition in vivo at 100 mg/kg (Mus musculus [14]): 84%
inhibition in vivo at 100 mg/kg (Mus musculus [15]): 10%
inhibition in vivo at 100 mg/kg (Mus musculus [18]): 5%
inhibition in vivo at 100 mg/kg (Mus musculus [22]): 87%
inhibition in vivo at 100 mg/kg (Mus musculus [24]): 88%
